{"data": "Experimental data from different studies", "SIRT6": "NAD-dependent protein deacylase sirtuin-6 (SIRT6, Homo sapiens, UniProt Q8N6T7)", "VRK1": "Serine/threonine-protein kinase VRK1 (VRK1, Homo sapiens, UniProt Q99986)", "PBK": "Lymphokine-activated killer T-cell-originated protein kinase (PBK, Homo sapiens, UniProt Q96KB5)", "BRD7": "Bromodomain-containing protein 7 (BRD7, Homo sapiens, UniProt Q9NPI1)"}
{"SMILES": "NC(=O)c1ccc(C(=O)NOCc2ccc3nccnc3c2)cc1", "target": "SIRT6", "test": "enzyme activity, inhibitor, fluorescence", "conditions": "100 µM", "endpoint": "inhibition", "result": "61.4%"}
{"SMILES": "Nc1nonc1-n1cc(C(=O)N/N=C/c2cccc([N+](=O)[O-])c2O)nn1", "target": "SIRT6", "test": "enzyme activity, inhibitor, fluorescence", "conditions": "100 µM", "endpoint": "remaining activity", "result": "41.4%"}
{"SMILES": "COc1cc(Cl)c(C(=O)N[C@@H](CN[C@H]2CC[C@@H](N)CC2)Cc2ccc(C#N)cc2)cc1-c1ccc(CN[C@H](C)c2ccc(C)cc2)o1", "target": "[Pyruvate dehydrogenase (acetyl-transferring)] kinase isozyme 4, mitochondrial (PDK4, Homo sapiens, UniProt Q16654)", "test": "enzyme activity, inhibitor", "conditions": "1 µM", "endpoint": "remaining activity", "result": "103%"}
{"SMILES": "Cc1cccc(Sc2ccc(CONC(=O)c3ccc(C(N)=O)cc3)cc2C(F)(F)F)c1", "target": "SIRT6", "test": "enzyme activity, inhibitor, fluorescence", "conditions": "100 µM", "endpoint": "inhibition", "result": "100%"}
{"SMILES": "CC(C)(O)c1cn(-c2ccc(-c3cccc(S(C)(=O)=O)c3)cc2)c(C(C)(C)c2ccccc2Cl)n1", "target": "Oxysterols receptor LXR-beta (NR1H2, Homo sapiens, UniProt P55055)", "test": "reporter gene, agonist", "test system": "CV-1", "endpoint": "Emax", "result": "72%"}
{"SMILES": "Nc1nonc1-n1cc(C(=O)N/N=C/c2ccco2)nn1", "target": "SIRT6", "test": "enzyme activity, inhibitor, fluorescence", "conditions": "100 µM", "endpoint": "remaining activity", "result": "40.9%"}
{"SMILES": "NC(=O)c1ccc(C(=O)NOCc2cccc(Br)c2)cc1", "target": "SIRT6", "test": "enzyme activity, inhibitor, fluorescence", "conditions": "100 µM", "endpoint": "inhibition", "result": "82.3%"}
{"SMILES": "Nc1ncnc2occ(-c3ccc(NC(=O)Nc4cc(C(F)(F)F)ccc4F)cc3)c12", "target": "Serine/threonine-protein kinase TNNI3K (TNNI3K, Homo sapiens, UniProt Q59H18)", "test": "cell-free assay", "conditions": "20 µM", "endpoint": "remaining signal", "result": "1.5%"}
{"SMILES": "Cn1c2c(c3ccc(Cl)c(Cl)c31)C(C#N)C(C)(C)NC2=O (stereo not drawn)", "target": "VRK1", "test": "thermal stability, DSF", "conditions": "10 µM", "endpoint": "ΔTm", "result": "0.1 °C"}
{"SMILES": "Nc1nonc1-n1cc(C(=O)N/N=C/c2ccc(C(F)(F)F)cc2C(F)(F)F)nn1", "target": "SIRT6", "test": "enzyme activity, inhibitor, fluorescence", "conditions": "100 µM", "endpoint": "remaining activity", "result": "32.5%"}
{"SMILES": "CNC(=O)c1ccc(C(=O)NOCc2ccc(C(F)(F)F)cc2)cc1", "target": "SIRT6", "test": "enzyme activity, inhibitor, fluorescence", "conditions": "100 µM", "endpoint": "inhibition", "result": "35.3%"}
{"SMILES": "N#CC1c2c([nH]c3c(Cl)c(Cl)ccc23)C(=O)NC12CCCCC2 (racemic)", "target": "PBK", "test": "thermal stability, DSF", "conditions": "10 µM", "endpoint": "ΔTm", "result": "0.8 °C"}
{"SMILES": "NC(=O)c1ccc(C(=O)NOCc2ccc(Sc3ccc(F)cc3)c(C(F)(F)F)c2)cc1", "target": "SIRT6", "test": "enzyme activity, inhibitor, fluorescence", "conditions": "100 µM", "endpoint": "inhibition", "result": "90.2%"}
{"SMILES": "C[S+]([O-])c1ccc(-c2nc(-c3ccncc3)c(-c3ccc(F)cc3)[nH]2)cc1 (stereo not drawn)", "target": "BRD7", "test": "thermal stability, DSF", "conditions": "10 µM", "endpoint": "ΔTm", "result": "0.34 °C"}
{"SMILES": "Cn1c2c(c3ccc(Cl)c(Cl)c31)C(C#N)C1(CCCC1)NC2=O (stereo not drawn)", "target": "VRK1", "test": "thermal stability, DSF", "conditions": "10 µM", "endpoint": "ΔTm", "result": "0 °C"}
{"SMILES": "Oc1ccc(-c2nc(-c3ccncc3)c(-c3ccc(F)cc3)[nH]2)cc1", "target": "BRD7", "test": "thermal stability, DSF", "conditions": "10 µM", "endpoint": "ΔTm", "result": "1.3 °C"}
{"SMILES": "Cc1cc2c(cc1N1C(=O)c3cccc4c(Cl)ccc(c34)C1=O)n(C)c(=O)n2C", "target": "BRD7", "test": "thermal stability, DSF", "conditions": "10 µM", "endpoint": "ΔTm", "result": "2.3 °C"}
{"SMILES": "O=C(Nc1ccc(S(=O)(=O)N2CCC(Cl)CC2)cc1)c1ccc([N+](=O)[O-])o1", "target": "Voltage-dependent N-type calcium channel subunit alpha-1B (Cacna1b, Rattus norvegicus, UniProt Q02294)", "test": "cell-free assay", "conditions": "10 µM", "endpoint": "inhibition", "result": "18%"}
{"SMILES": "Cn1c2c(Cl)c(Cl)ccc2c2cc(N)[nH]c(=O)c21", "target": "VRK1", "test": "thermal stability, DSF", "conditions": "10 µM", "endpoint": "ΔTm", "result": "1.3 °C"}
{"SMILES": "NC(=O)c1ccc(C(=O)NOCc2cc(Cl)cc(Cl)c2)cc1", "target": "SIRT6", "test": "enzyme activity, inhibitor, fluorescence", "conditions": "100 µM", "endpoint": "inhibition", "result": "88.2%"}
{"SMILES": "CC/C(=N\\NC(=O)NCc1cccc(O)c1)c1ccc(O)c(C)c1O", "target": "ALK tyrosine kinase receptor (ALK, Homo sapiens, UniProt Q9UM73)", "test": "enzyme activity, inhibitor", "conditions": "0.1 µM", "endpoint": "inhibition", "result": "1%"}
{"SMILES": "CCC1(CC)NC(=O)c2c(c3ccc(Cl)c(Cl)c3n2C)C1C#N (stereo not drawn)", "target": "VRK1", "test": "thermal stability, DSF", "conditions": "10 µM", "endpoint": "ΔTm", "result": "0 °C"}
{"SMILES": "CCCOc1ccc(OC)c(F)c1C(=O)c1ccc(C(=O)N[C@@H]2CNC[C@H]2NC(=O)c2ccc3[nH]ncc3c2)cc1", "target": "Angiopoietin-1 receptor (TEK, Homo sapiens, UniProt Q02763, Y897S)", "test": "enzyme activity, inhibitor", "conditions": "10 µM", "endpoint": "remaining activity", "result": "47%"}
{"SMILES": "NC(=O)c1ccc(C(=O)NOCc2ccc(C(F)(F)F)cc2)cc1", "target": "SIRT6", "test": "enzyme activity, inhibitor, fluorescence", "conditions": "100 µM", "endpoint": "inhibition", "result": "87%"}
{"SMILES": "CN1CCC2(CC1)NC(=O)c1c(c3ccc(Cl)c(Cl)c3n1C)C2C#N (racemic)", "target": "PBK", "test": "thermal stability, DSF", "conditions": "10 µM", "endpoint": "ΔTm", "result": "-0.2 °C"}
{"SMILES": "Nc1nonc1-n1cc(C(=O)N/N=C/c2ccc([N+](=O)[O-])cc2)nn1", "target": "SIRT6", "test": "enzyme activity, inhibitor, fluorescence", "conditions": "100 µM", "endpoint": "remaining activity", "result": "24.8%"}
{"SMILES": "Cc1ccc(C(=O)Nc2ccc(CN3CCN(C)CC3)c(C(F)(F)F)c2)cc1C#Cc1cnc2cccnn12", "target": "Mitogen-activated protein kinase 6 (MAPK6, Homo sapiens, UniProt Q16659)", "test": "enzyme activity, inhibitor", "conditions": "23.5 nM", "endpoint": "remaining activity", "result": "100%"}
{"SMILES": "Nc1nonc1-n1cc(C(=O)N/N=C/c2ccccc2)nn1", "target": "SIRT6", "test": "enzyme activity, inhibitor, fluorescence", "conditions": "100 µM", "endpoint": "remaining activity", "result": "38.9%"}
{"SMILES": "Cn1c2c(Cl)c(Cl)ccc2c2cn[nH]c(=O)c21", "target": "PBK", "test": "thermal stability, DSF", "conditions": "10 µM", "endpoint": "ΔTm", "result": "-0.3 °C"}
{"SMILES": "Nc1nonc1-n1cc(C(=O)N/N=C/c2ccccc2C(=O)O)nn1", "target": "SIRT6", "test": "enzyme activity, inhibitor, fluorescence", "conditions": "100 µM", "endpoint": "remaining activity", "result": "84.2%"}
{"SMILES": "Cn1c2c(c3ccccc31)C(C#N)C(C)(C)NC2=O (stereo not drawn)", "target": "VRK1", "test": "thermal stability, DSF", "conditions": "10 µM", "endpoint": "ΔTm", "result": "-0.1 °C"}
{"SMILES": "NC(=O)c1ccc(C(=O)NOCc2ccccc2Cl)cc1", "target": "SIRT6", "test": "enzyme activity, inhibitor, fluorescence", "conditions": "100 µM", "endpoint": "inhibition", "result": "78.2%"}
{"SMILES": "COC(=O)c1ccc(O)c(/C=N/NC(=O)c2cn(-c3nonc3N)nn2)c1", "target": "SIRT6", "test": "enzyme activity, inhibitor, fluorescence", "conditions": "100 µM", "endpoint": "remaining activity", "result": "99.6%"}
